According to ChEMBL document CHEMBL4033710, “Synthesis and biological evaluation of kresoxim-methyl analogues as novel inhibitors of hypoxia-inducible factor (HIF)-1 accumulation in cancer cells” (Bioorg Med Chem Lett, 2017):
Activity calls are given as the source filed them. The rule behind the calls is not given here.

Assays:
Assay type in all cases: functional, cell-based
[1] = test system: HCT-116; test: Increase in intracellular oxygen content in human HCT116 cells at 5 uM after 6 hrs under hypoxic-condition by mono azo rhodamine/Nuclear-ID Red DNA staining based fluorescence assay
Method in brief: (§1)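 HCT116 cells treated with compound for 6 h under hypoxia and loaded with the hypoxia-sensitive probe mono azo rhodamine (MAR). MAR fluoresces when its azo group is reduced in hypoxia. Nuclei were counterstained with NUCLEAR-ID Red. The value is the MAR/NUCLEAR-ID fluorescence intensity ratio, compared against a hypoxia control by significance testing.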

[2] = test system: HCT-116; test: Inhibition of hypoxia-induced HIF1-alpha accumulation in human HCT116 cells after 6 hrs by immunoblot analysis
Method in brief: (§2)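 HCT116 cells incubated under hypoxia for 6 h with each compound. HIF-1α protein was detected by immunoblot with specific antibodies, using β-tubulin as loading reference.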

[3] = test system: HCT-116; test: Cytotoxicity against human HCT116 cells after 72 hrs by methylene blue staining based assay; conditions: HCT-116, 72 h
Method in brief: (§3)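 HCT116 cells exposed to each analogue for 72 h. Viability read out by methylene blue staining.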

[4] = test system: HCT-116; test: Cytotoxicity against human HCT116 cells at 0.625 to 10 uM after 72 hrs under hypoxic condition by methylene blue staining based assay
[5] = test system: HCT-116; test: Increase in intracellular oxygen content in human HCT116 cells after 6 hrs under hypoxic-condition by mono azo rhodamine/ Nuclear-ID Red DNA staining based fluorescence assay; method in brief: as §1
[6] = test system: HCT-116; test: Inhibition of hypoxia-induced HIF1-alpha accumulation in human HCT116 cells at 5 uM after 6 hrs by immunoblot analysis; method in brief: as §2
[7] = test system: HCT-116; test: Cytotoxicity against human HCT116 cells at 0.625 to 10 uM after 72 hrs by methylene blue staining based assay; method in brief: as §3

| Structure (SMILES) | Activity [1] | inhibition [2] | IC50 [3] | Activity [4] | further results |
| --- | --- | --- | --- | --- | --- |
| CO/N=C(/C(=O)OC)c1ccccc1COc1cccc(OCc2ccccc2)c1 | Active | – | – | – | – |
| C=Cc1ccc(COc2cccc(OCc3ccccc3/C(=N\OC)C(=O)OC)c2)cc1 | Active | Dose-dependent effect | 1.26 µM | Active | – |
| CO/N=C/c1cccc(OCc2ccccc2/C(=N\OC)C(=O)OC)c1 | Active | – | – | – | – |
| CO/N=C(/C(=O)OC)c1ccccc1COc1cccc(O)c1 | Active | – | – | – | – |
| CO/N=C(\C)c1cccc(OCc2ccccc2/C(=N\OC)C(=O)OC)c1 | Active | – | – | – | – |
| CO/N=C(/C(=O)OC)c1ccccc1COc1cccc(OCc2ccc(Cl)cc2)c1 | – | Dose-dependent effect | 1.62 µM | Active | Activity [5]: Dose-dependent effect |
| CO/N=C(/C(=O)OC)c1ccccc1COc1cccc(OCc2cc(C(F)(F)F)cc(C(F)(F)F)c2)c1 | Active | Dose-dependent effect | 1.36 µM | Active | – |
| CO/N=C(/C(=O)OC)c1ccccc1COc1cccc(OCC#N)c1 | inactive | – | – | inactive | inhibition [6]: inactive; Activity [7]: inactive |
| CO/N=C/c1ccc(OC)c(OCc2ccccc2/C(=N\OC)C(=O)OC)c1 | Active | – | – | – | – |
